Measurements reported in ChEMBL document CHEMBL1132627, “Synthesis and biological evaluation of boron-containing polyamines as potential agents for neutron capture therapy of brain tumors” (J Med Chem, 1999).
Where “and” joins values, the source holds several entries; their conditions need not be identical. Equal entries are not always repeated.

Assays:
[1] = In vitro cellular uptake by F98 glioma cells after 48 hr incubation in the presence of 5.1 micro g of B/mL media concentration; type: functional, Rattus norvegicus
In short: (§1)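 5×10^6 F98 cells per flask in DMEM with 10% FBS for 24 h. Medium then replaced with compound at the molar concentration matching the stated boron level, and cells held at 37 °C, 5% CO2. Cells washed three times with PBS, detached with trypsin-EDTA and digested in H2SO4/H2O2. Boron in media and cells by DCP-AES; 10^9 cells ≈ 1 g.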

[2] = In Vitro Toxicity measured as the conc. required for 50% reduction in SRBabsorbance by F98 glioma cells; type: functional, Rattus norvegicus
In short: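 F98 rat glioma cells, 10,000/well in DMEM with 10% FBS, grown overnight at 37 °C, 5% CO2. Then exposed 24 h to varying compound concentrations. Fixed with cold TCA (1 h, 4 °C), stained 20 min with 0.4% SRB in 1% acetic acid, dye solubilized in 10 mM Tris base, A492 read. Six replicates per concentration, expressed as % untreated control; IC50 = 50% reduction.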

[3] = tested on: Nucleic Acid; experiment: Concentration required to decrease the fluorescence of the ethidium bromide-calf thymus DNA complex by 50%; type: nucleic-acid assay, Bos taurus
In short: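 Calf thymus DNA (10 μg) in 2 mM HEPES, 10 μM EDTA, 9.4 mM NaCl, pH 7.0, with 1.6 μM ethidium bromide. Polyamine added stepwise in aliquots. Fluorescence read at excitation 546 nm and emission 598 nm. IC50 is the concentration that lowers complex fluorescence by 50%.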

[4] = tested on: Mus musculus; experiment: In vivo biodistribution in mice kidney bearing intracerebral GL261 gliomas at the dose of 10 microg of boron/g/day; type: ADME, organism-based
In short: (§2)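 C57Bl/6 mice implanted stereotactically in brain (2.5–3.0 mm deep) with 10^5 GL261 cells in serum-free DMEM with 1.5% agarose. Polyamine-deficient diet and 2% DFMO water for 3 days, then Alzet pump infusion at 10 μg boron/g per day for 3 days with diet and DFMO continued. Five mice; tissue boron by DCP-AES, mean ± SD.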

[5] = tested on: Mus musculus; experiment: In vivo biodistribution in mice liver bearing intracerebral GL261 gliomas at the dose of 10 microg of boron/g/day; type: ADME, organism-based; in short: as §2
[6] = organism: Rattus norvegicus; experiment: In vitro cellular uptake by F98 glioma cells after 24 h incubation in the presence of 5.4 ug of B/mL media concentration; type: functional; in short: as §1
[7] = organism: Rattus norvegicus; experiment: In vitro cellular uptake by F98 glioma cells after 48 hr incubation in the presence of 5.4 micro g of B/mL media concentration; type: functional; in short: as §1
[8] = organism: Rattus norvegicus; experiment: In vitro cellular uptake by F98 glioma cells after 48 hr incubation in the presence of 0.5 micro g of B/mL media concentration; type: functional; in short: as §1
[9] = organism: Rattus norvegicus; experiment: In vitro cellular uptake by F98 glioma cells after 48 hr incubation in the presence of 5.3 micro g of B/mL media concentration; type: functional; in short: as §1
[10] = organism: Rattus norvegicus; experiment: In vitro cellular uptake by F98 glioma cells after 24 h incubation in the presence of 5.3 ug of B/mL media concentration; type: functional; in short: as §1
[11] = In vitro concentration required for 50% reduction in the uptake of [3H]-TdR by F98 glioma cells; type: functional, Rattus norvegicus
[12] = tested on: Mus musculus; experiment: In vivo biodistribution in mice liver bearing subcutaneous B16 melanomas at the dose of 10 ug/g; type: ADME, organism-based
[13] = tested on: Mus musculus; experiment: In vivo biodistribution in mice kidney bearing subcutaneous B16 melanomas at the dose of 10 ug/g; type: ADME, organism-based
[14] = tested on: Mus musculus; experiment: In vivo biodistribution in mice muscle bearing subcutaneous B16 melanomas at the dose of 10 ug/g; type: ADME, organism-based, Muscle tissue
[15] = tested on: Mus musculus; experiment: In vivo biodistribution in mice blood bearing subcutaneous B16 melanomas at the dose of 10 ug/g; type: ADME, organism-based
[16] = organism: Rattus norvegicus; experiment: In vitro cellular uptake by F98 glioma cells after 24 h incubation in the presence of 0.5 ug of B/mL media concentration; type: functional

Cl.Cl.Cl.NCCCCN(CCCN)Cc1ccc(B(O)O)cc1
Ccellular [1]: 114 ug of B (g of cells)-1 | IC50 [2]: > 5000 µM | IC50 [3]: 115 µM | Biodistribution [4]: 44 ug of B g-1 | Biodistribution [5]: 22.9 ug of B g-1

3-(2-{4-[(4-Amino-butyl)-(3-amino-propyl)-amino]-butyl}-cyclopropyl)-propane-1,2-diol; trihydrochloride
Ccellular (ug of B (g of cells)-1) [6]: 51 | Ccellular (ug of B (g of cells)-1) [7]: 104 | Ccellular (ug of B (g of cells)-1) [8]: 9

3-[2-(4-{(3-Amino-propyl)-[4-(3-amino-propylamino)-butyl]-amino}-butyl)-cyclopropyl]-propane-1,2-diol hydrochloride
Ccellular (ug of B (g of cells)-1) [9]: 83 | Ccellular (ug of B (g of cells)-1) [8]: 20 | Ccellular (ug of B (g of cells)-1) [10]: 60

NCCCCNCCCN [SPERMIDINE]
IC50 [2]: > 100 µM | IC50 [3]: 105 µM

NCCCNCCCCNCCCN [SPERMINE]
IC50 [2]: > 100 µM | IC50 [3]: 3 µM

N1-(3-Amino-propyl)-N1-(4-cyclopropyl-butyl)-butane-1,4-diamine(B10H10) [listing 1 of 2 here]
IC50 [11]: 22 µM | Biodistribution [12]: 74.8 ug of B g-1 | Biodistribution [13]: 201.3 ug of B g-1 | IC50 [3]: 147 µM | Biodistribution [14]: 9.8 ug of B g-1 | Biodistribution [15]: 9.3 ug of B g-1 and 12.5 ug of B g-1

N1-(3-Amino-propyl)-N1-(4-cyclopropyl-butyl)-butane-1,4-diamine(B10H10) [listing 2 of 2 here]
Ccellular (ug of B (g of cells)-1) [8]: 43 | Ccellular (ug of B (g of cells)-1) [16]: 65

N*1*-{4-[2-(2-Amino-ethyl)-cyclopropyl]-butyl}-N*1*-(3-amino-propyl)-butane-1,4-diamine; trihydrochloride
Ccellular (ug of B (g of cells)-1) [6]: 51 | Ccellular (ug of B (g of cells)-1) [7]: 116 | Ccellular (ug of B (g of cells)-1) [8]: 19

N,N'-Bis-(3-amino-propyl)-N-(4-cyclopropyl-butyl)-butane-1,4-diamine hydrochloride
Ccellular (ug of B (g of cells)-1) [8]: 64

N-{4-[2-(2-Amino-ethyl)-cyclopropyl]-butyl}-N,N'-bis-(3-amino-propyl)-butane-1,4-diamine hydrochloride
Ccellular (ug of B (g of cells)-1) [9]: 229 | Ccellular (ug of B (g of cells)-1) [8]: 15 | Ccellular (ug of B (g of cells)-1) [10]: 82
